Measurements collected from several papers.
Each line is one published result; the experiments were not run side by side. pIC50: −log10 of the molar value.
Read-out: cell growth or viability

Compound	cell line	method	time	endpoint	value
COCCOCOc1cc(O)c(-c2cc(-c3ccc(C(=O)O)cc3)n(C)n2)cc1C12CC3CC(CC(C3)C1)C2	Jurkat	ATP luminescence	24 h	pIC50	5.33
N.N.[Cl][Pt][Cl]	MIA PaCa-2	resazurin	72 h	pIC50	5.23
COc1c2c(cc3c1OCO3)[C@]13C=C[C@H](OC)C[C@@H]1[N@](C2)C[C@H]3OC(=O)c1ccoc1	MOLT-4	WST-1		pIC50	< 5.00
C[C@H]1O[C@H](Oc2c(-c3ccc(O)c(O)c3)oc3cc(O)cc(O)c3c2=O)[C@@H](O)[C@@H](O)[C@@H]1O	SW780	ATP luminescence	72 h	pIC50	3.72
CC1=C2C[C@H]3[C@@H](CC=C4C[C@@H](O)CC[C@@]43C)[C@@H]2CC[C@]12O[C@@H]1C[C@H](C)CN[C@H]1[C@H]2C	MIA PaCa-2	MTS	96 h	pIC50	4.77
COc1c2c(cc3c1OCO3)[C@]13C=C[C@H](OC)C[C@@H]1[N@](C2)C[C@H]3OC(=O)c1ccco1	MOLT-4	WST-1		pIC50	< 5.00
COc1cccc2c1C(=O)c1c(O)c3c(c(O)c1C2=O)C[C@@](O)(C(=O)CO)C[C@@H]3O[C@H]1C[C@H](N)[C@H](O)[C@H](C)O1	BT-549		48 h	IC50	1.5 mg/L
COCCOCOc1cc(OCc2ccc(Br)cc2)c(C(=O)/C=C/c2ccc(C(=O)O)cc2)cc1C12CC3CC(CC(C3)C1)C2	Jurkat	ATP luminescence	24 h	pIC50	6.08
Cl.O[C@]12C=C(c3nccc4c3[nH]c3ccccc34)[C@@H]3CCN(CCCC/C=C\CC1)C[C@@]31C[C@@H]3/C=C\CCCCN3[C@H]12	BT-549	neutral red	48 h	IC50	0.88 mg/L
N.N.[Cl][Pt][Cl]	PLC		48 h	pIC50	4.33
